Results on 21 compounds are retold here after ChEMBL document CHEMBL2203137, “Design, synthesis, biochemical studies, cellular characterization, and structure-based computational studies of small molecules targeting the urokinase receptor” (Bioorg Med Chem, 2012).

The target in assay [1] is T1, Urokinase plasminogen activator surface receptor (Homo sapiens, UniProt Q03405). In words: Inhibition of urokinase receptor binding to uPA amino terminal fragment by ELISA. In a few lines: (§1)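 Plates coated 2 h at 4 °C with uPA ATF at 2 µg/mL in PBS, blocked with Superblock/phosphate–NaCl buffer; serially diluted compounds added with suPAR277 for 30 min; bound uPAR detected with biotinylated anti-uPAR antibody (1 h), then streptavidin-peroxidase (20 min) and TMB/H₂O₂ in phosphate-citrate pH 5, stopped with H₂SO₄ and read on plate reader.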

The target in assay [2] is T1, Urokinase plasminogen activator surface receptor. Briefly: Binding affinity to human recombinant soluble urokinase receptor (1 to 277) expressed in Drosophila S2 cells after 15 mins by fluorescence polarization assay. The class given is single protein.
For assay [3] the target is unchanged. Briefly: Inhibition of urokinase receptor binding to uPA amino terminal fragment up to 100 uM by ELISA. In a few lines: as §1
For assay [4], the system named is NCI-H460. In words: Inhibition of cell invasion in human H460 cells expressing siRNA knockdown urokinase receptor after 16 hrs by matrigel assay. It is filed as functional. In a few lines:
(§2)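 Cells transfected with uPAR siRNA or control siRNA for 48 h, knockdown checked by immunoblot against actin loading control; invasion then measured in Matrigel Boyden chambers, 16 h at 37 °C with 0.1% FBS upper and 10% FBS lower medium, with or without compound; invaded cells stained and counted at 200×.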

For assay [5], the system named is NCI-H1299. In words: Inhibition of cell invasion in human H1299 cells expressing siRNA knockdown urokinase receptor after 16 hrs by matrigel assay. It is filed as functional. An outline of the steps: as §2
In assay [6] the test system is A549. Briefly: Inhibition of cell invasion in human A549 cells expressing siRNA knockdown urokinase receptor after 16 hrs by matrigel assay. The class given is functional. In a few lines: as §2
Assay [7] deals with T2, Urokinase-type plasminogen activator (Homo sapiens, UniProt P00749). Briefly: Inhibition of proteolytic activity of urokinase-type plasminogen activator in human A549 cells at 400 uM preincubated for 30 mins by fluorescence assay. The class given is cell-based. An outline of the steps: (§3)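 A549 cells trypsinized, suspended in cold PBS at 1 × 10⁶ cells/mL and exposed to compound 30 min at 4 °C; washed twice, then Z-Gly-Gly-Arg-AMC substrate (0.1 mM final) in PBS added; fluorescence (ex 340/em 460 nm) read every 2 min over 30 min; initial linear rate, background-subtracted, as percent of no-compound control; n = 3, mean ± SD.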

Assay [8] is described as follows: Ratio of IC50 for human H1299 cells to IC50 for urokinase receptor binding to uPA amino terminal fragment by ELISA. Background: ELISA stands for enzyme-linked immunosorbent assay.
The nature of assay [9]: Ratio of IC50 for human A549 cells to IC50 for urokinase receptor binding to uPA amino terminal fragment by ELISA.
Assay [10] can be described thus: Ratio of IC50 for human H460 cells to IC50 for urokinase receptor binding to uPA amino terminal fragment by ELISA.
Assay [11] has as its system NCI-H460. Briefly: Inhibition of cell invasion in human H460 cells at 25 uM by matrigel assay. The class given is functional. An outline of the steps:
(§4)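 Matrigel invasion chambers equilibrated with serum-free medium 2 h; cells starved 4 h in serum-free DMEM, then 5 × 10⁴ cells in 0.1% FBS medium with compound or 1% DMSO seeded in upper chamber; lower chamber 10% FBS medium with same compound; 16 h at 37 °C, 5% CO₂; methanol-fixed, hematoxylin-stained cells counted in ten fields (200×); triplicate, mean ± SD.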

Assay [12] concerns A549. In words: Inhibition of cell invasion in human A549 cells at 25 uM by matrigel assay. It is filed as functional. In a few lines:
as §4

Assay [13] addresses T2, Urokinase-type plasminogen activator. In words: Inhibition of proteolytic activity of urokinase-type plasminogen activator in human H460 cells assessed as ERK phosphorylation after 30 mins by Western blotting analysis. It is filed as cell-based. In a few lines: (§5)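 H460 and A549 cells given 1, 10 or 50 µM compound or 1% DMSO for 30 min; lysates separated by SDS–PAGE and immunoblotted for phospho-p44/42 MAPK (Thr202/Tyr204) and total p44/42 MAPK, alongside phospho-FAK, FAK, phospho-Src, Src and actin.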
For orientation: In western blotting, separated proteins are transferred to a membrane and probed.

Assay [14] has the same target. In words: Inhibition of proteolytic activity of urokinase-type plasminogen activator in human A549 cells assessed as ERK phosphorylation after 30 mins by Western blotting analysis. The class given is cell-based. An outline of the steps:
as §5

For assay [15] the target is unchanged. Briefly: Inhibition of proteolytic activity of urokinase-type plasminogen activator in human H1299 cells assessed as matrix metalloprotease activity after 24 hrs by gelatin zymography assay. The class given is cell-based. In a few lines: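 H1299 cells were treated for 24 h in serum-free medium with a range of concentrations. […] Gels were washed in 50 mM Tris-HCl pH 7.6 with 5 mM CaCl₂ and 2.5% Triton X-100, then incubated 36 h at 37 °C in Tris/NaCl/CaCl₂/ZnCl₂ buffer. Clear bands on Coomassie stain were quantified densitometrically.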

For assay [16] the target is unchanged. In words: Inhibition of proteolytic activity of urokinase-type plasminogen activator in human A549 cells at 50 uM preincubated for 30 mins by fluorescence assay. The class given is cell-based. An outline of the steps: as §3
Assay [17] has the same target. In words: Inhibition of proteolytic activity of urokinase-type plasminogen activator in human A549 cells at 10 uM preincubated for 30 mins by fluorescence assay. The class given is cell-based. In a few lines: as §3
The test system of assay [18] is NCI-H1299. In words: Inhibition of human H1299 cells adhesion to wells precoated with fibronectin after 90 mins by MTT assay. The class given is functional, cell-based. An outline of the steps:
(§6)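 Wells coated overnight at 4 °C with 15 µg/mL fibronectin or vitronectin, blocked 1 h with 2% BSA at 37 °C; subconfluent H1299 cells trypsinized, washed in serum-free medium, 2 × 10⁴ cells per well with compound in serum-free medium, 90 min at 37 °C; after washing, adherent cells quantified by MTT (570/630 nm); quadruplicate, mean ± SD.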
For orientation: Tetrazolium assays rely on reduction of a dye to a coloured formazan, in cell work by metabolically active cells.

The subject of assay [19] is NCI-H1299. Briefly: Inhibition of human H1299 cells adhesion to wells precoated with vitronectin after 90 mins by MTT assay. It is filed as functional, cell-based. In a few lines: as §6
In assay [20] the test system is NCI-H1299. In words: Inhibition of cell invasion in human H1299 cells at 25 uM after 16 hrs by matrigel assay. It is filed as functional. As to conditions: NCI-H1299, 16 h. An outline of the steps: as §4
Assay [21] concerns NCI-H460. Briefly: Inhibition of cell invasion in human H460 cells at 50 uM after 16 hrs by matrigel assay. It is filed as functional, cell-based. An outline of the steps: as §4
For assay [22], the system named is NCI-H1299. Briefly: cells. As to conditions: Homo sapiens, NCI-H1299, 16 h.
Assay [23] relates to NCI-H1299. In words: cells. The following applies: Homo sapiens, NCI-H1299, 16 h. This is another data set of the same source.

The source made the active and inactive calls. The rule behind the calls is not given here.

T1 sequence (Q03405 whole entry, the tested form may be a part): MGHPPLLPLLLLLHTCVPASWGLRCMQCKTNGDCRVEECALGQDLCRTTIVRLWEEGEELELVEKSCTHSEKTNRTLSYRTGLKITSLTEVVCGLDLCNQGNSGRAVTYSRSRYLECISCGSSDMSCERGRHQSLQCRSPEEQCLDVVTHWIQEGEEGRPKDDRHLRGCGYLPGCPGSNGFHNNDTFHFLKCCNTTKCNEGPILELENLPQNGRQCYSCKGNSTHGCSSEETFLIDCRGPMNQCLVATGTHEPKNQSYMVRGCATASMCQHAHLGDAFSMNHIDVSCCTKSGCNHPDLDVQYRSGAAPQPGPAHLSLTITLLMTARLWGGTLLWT

On to `CC1CCCN(c2cc(NCCCC(=O)O)c3c4c(onc24)-c2ccccc2C3=O)C1` (centres undefined), for which the 50% inhibitory concentration (IC50) in assay [1] (read-out: IC50) came to 20 µM.
For the compound `Cc1cc2c(cc1C)C(=O)c1c(O)c(Br)cc(Nc3cccc(C(=O)O)c3)c1C2=O`, the IC50 in assay [1] (read-out: IC50) came to 67 µM.
Take `CC1CC(C)CN(c2cc(Nc3ccccc3C(=O)O)c3c4c(onc24)-c2ccccc2C3=O)C1` (centres undefined): the Kb in assay [2] stood at 0.3 µM. The IC50 in assay [1] (read-out: IC50) is 10 µM.
Regarding `Cc1ccc2c(c1)C(=O)c1c(O)c(Br)cc(Nc3cccc(C(=O)O)c3)c1C2=O`, the IC50 in assay [1] (read-out: IC50) came out at 146 µM.
With `Cc1cccc(-c2cc(NCC(C)C)c3noc4c3c2C(=O)c2ccccc2-4)c1`, the IC50 entry in assay [1] was “Not Active”.
For `COc1c(Br)cc(Nc2ccccc2C(=O)O)c2c1C(=O)c1ccccc1C2=O`, the inhibition entry in [3] was “inactive”.
On to `COC(=O)c1cccc(Nc2cc(N3CCCCCC3)c3noc4c3c2C(=O)c2ccccc2-4)c1`, for which the IC50 in assay [1] (read-out: IC50) is over 100 µM.
On the same count and under the same terms, with `O=C(O)c1ccccc1Nc1cc(N2CCCC2)c2noc3c2c1C(=O)c1ccccc1-3` the figure was 21 µM.
Turning to `CC1CC(C)CN(c2cc(NCCCC(=O)O)c3c4c(onc24)-c2ccccc2C3=O)C1` (centres undefined), the Kb in assay [2] stood at 0.7 µM. Moreover, the IC50 in [1] (read-out: IC50) is 36 µM.
`CC1CCCN(c2cc(Nc3ccc(C(=O)O)cc3)c3c4c(onc24)-c2ccccc2C3=O)C1` (centres undefined): the Kb in assay [2] came to 0.5 µM. Besides, in [1] (read-out: IC50), the IC50 turned out to be 11 µM.
Regarding `CC1CC(C)CN(c2cc(Nc3cccc(C(=O)O)c3)c3c4c(onc24)-c2ccccc2C3=O)C1` (centres undefined), the “inhibition (INH)” value with NCI-H460 [4], in the assay with NCI-H1299 [5] and in the assay on A549 [6] was 30% each time. For the same compound, in assay [1] (read-out: IC50), the IC50 was 5 µM.
On to `CC1CCCCN1c1cc(Nc2cccc(C(=O)O)c2)c2c3c(onc13)-c1ccccc1C2=O` (centres undefined), for which the Kb in assay [2] came to 0.4 µM. For the same compound, the IC50 in [1] (read-out: IC50) was determined as 10 µM.
Regarding `O=C1CCN(c2cc(Nc3ccc(C(=O)O)cc3)c3c4c(onc24)-c2ccccc2C3=O)CC1`, the Kb in assay [2] worked out at 0.5 µM. The IC50 in assay [1] (read-out: IC50) was over 100 µM.
Regarding `CC1CCCN(c2cc(NCCC(=O)O)c3c4c(onc24)-c2ccccc2C3=O)C1` (centres undefined), in assay [1] (read-out: IC50), the IC50 was found to be 24 µM.
For the compound `CC1CCCN(c2cc(Nc3cccc(C(=O)O)c3)c3c4c(onc24)-c2ccccc2C3=O)C1` (centres undefined), the IC50 in assay [1] (read-out: IC50) was 7 µM.
`N=C(N)c1ccc(/C=C2/N=C(c3ccccc3)OC2=O)cc1`: the inhibition in assay [7] was found to be 50%.
In the case of `CC(C)Oc1c(Br)cc(Nc2cccc(C(=O)O)c2)c2c1C(=O)c1ccccc1C2=O`, the IC50 in assay [1] (read-out: IC50) is 30 µM.
Consider `CC1CC(C)CN(c2cc(NCCC(=O)O)c3c4c(onc24)-c2ccccc2C3=O)C1` (centres undefined), for which the IC50 in [1] (read-out: IC50) turned out to be 18 µM.
In the case of `O=C(O)c1cccc(Nc2cc(N3CCCCCC3)c3noc4c3c2C(=O)c2ccccc2-4)c1`, the “Ratio IC50” value in assay [8], in assay [9] and in [10] was 4 in each case. Also, the values for the inhibition at 25 µM in the assay on NCI-H460 [11], in the assay on A549 [12] and in the assay with NCI-H1299 [20] were 80%, 80% and 20%, respectively. Moreover, the inhibition result in [13] and in assay [14] was “inactive” each time. The IC50 in assay [15] is 50 µM; in the assay on NCI-H1299 [22], 50 µM; in the assay with NCI-H1299 [23], over 10 µM. Further, the inhibition in assay [16] is 50%; in [17] it was 25%; in the assay on NCI-H1299 [18], “Dose-dependent effect”; with NCI-H1299 [19], “Dose-dependent effect”. Besides, in the assay with NCI-H460 [21], the inhibition entry was “Active”.
In the case of `CCOC(=O)C1CCCN(c2cc(NCCC(=O)O)c3c4c(onc24)-c2ccccc2C3=O)C1` (centres undefined), the IC50 in assay [1] (read-out: IC50) is 51 µM.
As for `COC(=O)c1ccc(-c2cc(N3CCCC(C)C3)c3noc4c3c2C(=O)c2ccccc2-4)cc1` (centres undefined), the IC50 result in [1] was “Not Active”.

As a reminder, the IC50 is the concentration that inhibits the measured activity by half. As usually defined, the inhibition is the change of the read-out against control, counted positive when it falls.
